# High-throughput results as filed in PubChem.
# An excerpt weighted towards active compounds, which were near 0.89% of everything screened.
# V-ATPase pH: alters yeast V-ATPase proton transport. S. cerevisiae, pHLuorin cytosolic pH fluorescence. response, % at 10 µM. 350,000 compounds, 0.37% hits. AID 504577; in the data active = response mostly above about 7.3%, no sharp cut-off; inactive = mostly below about 5.4%; note: actives read high
# XiGFP reactiv: X-chromosome reactivation activator; XiGFP mouse fibroblasts, % GFP-positive cells imaging, 3 d; cells co-treated with 5-aza-dC sensitizer; scaled so ellipticine positive control = 100%; 360,000 compounds, 0.055% hits; activation, % at 7.58 µM;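 active = mean normalized replicate activation at least 10% and every replicate at or above 10%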;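 note: 0% = median of on-plate neutral control wells and 100% = ellipticine 6 µM median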
#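 Material: XiGFP fibroblasts, SV40-immortalized; Buffer or medium: DMEM containing 5-aza-dC; Compound dosing: single point; Times: 3 days compound exposure.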
# T cell modulator: modulates CD8 T cell binding to vesicles. 330,000 compounds, 0.068% hits. response (vesicle binding), % at 7 µM. 2C CD8+ T cell-vesicle binding, flow cytometry; stronger effect = lower value;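 active = response, share of CD8 T cells binding vesicles, and their 90th percentile fluorescence all below set limits, cut at about 80% in these data, passing the limit was not always enough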;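 note: values below 100% mean blocked vesicle binding to the CD8+ T cells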
#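 Read-out – percent CD8+ FL2 mean versus row control · System – murine 2C transgenic CD8+ T lymphocytes · Times – 1.5 h cell–vesicle binding at 37 °C, then 20 min icy labelling · Control set – naked vesicles low, QL9 vesicles with vehicle high · Detection – cytometric PE anti-B7-1 and Alexa647 anti-CD8 signals after 1% paraformaldehyde fixation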
# NTR1 agonist: activates human neurotensin receptor 1. P30989. NTR1-U2OS beta-arrestin-GFP spot imaging, agonist mode. activation, % at 20 µM. 330,000 compounds, 0.17% hits. AID 493036;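 active = activation at or above 40% of the spot to cytoplasm intensity ratio, with at least 20 cells analyzed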;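 note: 0% = DMSO without peptide and 100% = 100 nM NTR1 peptide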
# Target sequence (P30989 whole entry, looked up): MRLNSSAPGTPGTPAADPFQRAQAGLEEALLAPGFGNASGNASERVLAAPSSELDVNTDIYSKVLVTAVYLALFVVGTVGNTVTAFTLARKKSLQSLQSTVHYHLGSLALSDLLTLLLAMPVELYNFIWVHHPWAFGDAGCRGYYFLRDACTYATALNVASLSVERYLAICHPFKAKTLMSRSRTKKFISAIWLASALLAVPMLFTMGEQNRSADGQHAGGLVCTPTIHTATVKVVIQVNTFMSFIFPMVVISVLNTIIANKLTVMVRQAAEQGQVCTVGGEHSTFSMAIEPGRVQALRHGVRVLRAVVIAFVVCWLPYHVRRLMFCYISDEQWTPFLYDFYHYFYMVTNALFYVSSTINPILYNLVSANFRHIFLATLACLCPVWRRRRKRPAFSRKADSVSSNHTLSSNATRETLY
# Arr AP2 block: human beta-arrestin and AP2 interaction inhibition; FITC-arrestin peptide / GST-AP2 beads, flow cytometry; AP2 beta2 appendage carries R879A mutation; inhibition, % at 10 µM; 340,000 compounds, 0.31% hits; AID 504490;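 active = inhibition above a set limit, near 3 SD of compounds lacking own fluorescence, cut at about 54% in these data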;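 note: plate controls were DMSO wells for no effect and 5 µM unlabelled arrestin peptide for full effect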
#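 System: GST-AP2 R879A glutathione beads | Also added: FITC-arrestin peptide, 50 nM | Times: 12 min plus 1 h, RT | Signal: Bead flow cytometry, FITC channel | Buffer or medium: PBS with 0.05% Tween 20 and 0.1% BSA | Read-out basis: Percent drop in bead-associated FITC signal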
# beta cell repl: induces beta-cell replication in MIN6 cells. MIN6 cells proliferation, ATPlite luminescence, 48 h; cells starved in 0.2% serum; 100% = growth in 10% serum. proliferation, % at 10 µM. 330,000 compounds, 0.29% hits. AID 2380;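 active = compounds whose signal lies at least 3.5 SD above the mean of all wells on their plate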;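 note: 0% = DMSO-treated cells in low-serum medium and 100% = 10% serum control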
# NTR1 ag conf: NTR1 (human) agonism, confirmed; shares compounds with NTR1 agonist; NTR1-U2OS beta-arrestin-GFP translocation imaging; activation, % at 20 µM; 480 compounds, 38% hits; AID 504550;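 active = mean activation at 20 µM of at least 40%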;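 note: 0% = DMSO without peptide and 100% = 100 nM NTR1 peptide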
# Active calls of the source: *; / = no result given.
SMILES,V-ATPase pH,XiGFP reactiv,T cell modulator,NTR1 agonist,Arr AP2 block,beta cell repl,NTR1 ag conf
C[C@@H]1CCCCO[C@H](CN(C)C(=O)c2ccncc2)[C@H](C)CN([C@@H](C)CO)C(=O)c2cc(NS(C)(=O)=O)ccc2O1,/,-1,/,/,/,/,/
CC(C)(C)OC(=O)NCc1ccc(CNC(=O)c2[nH]cnc2C(=O)NCC(=O)OCc2ccccc2)cc1,1,0,148,56*,-7,-2,31
Cc1ccc(OC(F)F)c(NC(=O)Nc2cccc(C(F)(F)F)c2)c1,1,/,335,43*,4,-7,14
CCCNC(=O)C[C@@H]1C[C@H]2c3cc(NC(=O)c4cccnc4)ccc3O[C@H]2[C@H](CO)O1,/,0,/,/,/,/,/
O=C(/C=C/c1c(F)cccc1Cl)c1ccc(O)cc1,-56,0,114,63*,12,-6,5
O=C(N[C@@H](Cc1ccccc1)C(=O)OCc1ccccc1)c1nc[nH]c1C(=O)N1CCc2ccccc2C1,5,2,915,48*,27,-8,10
O=C(NC(=S)Nc1cccc(Cl)c1N1CCOCC1)c1cccs1,-1,-1,507,43*,-19,-2,15
O=S(=O)(c1cccc(-c2cn3cccnc3n2)c1)N1CCOCC1,1,/,519,0,2,-1,/
C[C@H](CO)N1C[C@H](C)[C@@H](CN(C)S(=O)(=O)c2cccs2)Oc2c(NC(=O)Cn3cnnn3)cccc2C1=O,/,-1,/,/,/,/,/
COc1ccc(Cn2c(SCc3cc(C)ccc3C)nc3cc(OC)c(OC)cc3c2=N)cc1,2,/,338,48*,-8,-6,30
CCCc1nc2ccccc2c(C(=O)OCC(=O)N2CCc3ccccc32)c1CC,0,0,196,3,2,-5,/
Oc1c(CN2CCOCC2)cc(COCc2ccccc2)c2cccnc12,-4,2,231,/,19,/,/
Cc1ccc(-c2nc3cccnc3o2)cc1NC(=O)COc1ccc(C(C)(C)C)cc1,0,/,354,62*,5,-4,22
CC(C)NC(=O)N(C)C[C@H]1OCc2ccccc2-c2ccccc2C(=O)N([C@@H](C)CO)C[C@@H]1C,/,0,/,/,/,/,/
O=C(N/C=N/OCc1ccc(Cl)cc1Cl)NOCc1ncc(C(F)(F)F)cc1Cl,0,/,246,41*,-6,-7,12
COc1ccc(NC(=O)Nc2ccc3c(c2)CC(=O)N([C@H](C)CO)C[C@@H](C)[C@@H](CN(C)C(=O)NC(C)C)O3)cc1,/,-1,/,/,/,/,/
CC(C)(C)C1CCc2c(sc(NC(=O)CSc3ncn[nH]3)c2C#N)C1 (centres undefined),2,/,186,41*,4,-6,31
CC(C)C[C@H](NC(=O)c1[nH]cnc1C(=O)N[C@@H](C)c1ccccc1)C(=O)OCc1ccccc1,-1,/,505,42*,/,-8,63*
CC(C)S(=O)(=O)c1csc(NC(=O)Nc2cc(Cl)ccc2Cl)c1Cl,1,0,439,42*,-20,-4,12
O=CC1=C(c2ccccc2)Oc2ccccc2O1,-3,0,178,44*,13,-5,62*
Oc1ccc(C2=NN(c3ccccc3)C(c3ccc(F)cc3)C2)cc1 (centres undefined),2,0,243,61*,-1,-5,11
Clc1ccc(CNc2nc(N3CCOCC3)nc(N3CCOCC3)n2)cc1,-1,/,0,2,-4,2,/
COCC#Cc1ccc([C@H]2[C@H](CO)N3C(=O)CN(C(=O)c4cccnc4)C[C@@H]23)cc1,/,1,/,/,/,/,/
C(=C\c1ccncc1)/c1ccncc1,-4,0,187,1,31,-4,/
CN(C(=S)SCc1ccccc1)C1CCS(=O)(=O)C1 (centres undefined),0,0,159,1,-2,1,/
CCOC(=O)C1=C(CS(=O)(=O)c2ccc(C)cc2)NC(=O)NC1c1cc(OC)c(OC)c(OC)c1 (centres undefined),0,0,396,48*,26,0,0
